Structures are written as SMILES.

As a reminder, the IC50 is the concentration that gives 50% inhibition. As usually defined, the fraction unbound is the share of the substance not bound to proteins or other matrix. Broadly, the chromatographic logD is a lipophilicity value derived from retention on a column. As usually defined, the EC50 is the concentration at which the effect is half-maximal.

One series has as its target Cytochrome P450 2D6 (Homo sapiens, UniProt P10635). Description: Inhibition of CYP2D6 (unknown origin) coexpressed in Escherichia coli with human NADPH reductase using 4-methylaminomethyl-7-methoyxycoumarin as substrate after 10 mins by fluorescence assay. The series is classed as ADME. In a few lines:
(§1)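 Recombinant CYP co-expressed in E. coli with human NADPH reductase, incubated with an isoform-specific pro-fluorescent substrate and compound (nine concentrations, 0.1-100 µM) plus a 0.2 mM NADPH regenerating system for 10 min at 37°C. Fluorescent metabolite formation was monitored.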

Series [1] can be described thus: Fraction unbound in CD rat blood after 4 hrs by LC-MS/MS analysis. Type of series: ADME, tissue-based. In a few lines:
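Fresh blood (CD rat, CD1 mouse, Beagle dog, single human donor) spiked at 1000 ng/mL and dialysed against PBS by rapid equilibrium dialysis for 4 h at 37°C. Matrix-matched LC-MS/MS; unbound fraction taken from the buffer/blood peak area ratio.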

Series [2] in a line: Intrinsic clearance in cynomolgus monkey hepatocytes at 0.5 uM after 2 hrs by LC-MS/MS analysis. The series is classed as ADME, cell-based, Macaca fascicularis, Hepatocyte.
The next series deals with Cytochrome P450 2C19 (Homo sapiens, UniProt P33261). Description: Inhibition of CYP2C19 (unknown origin) coexpressed in Escherichia coli with human NADPH reductase using 3-butyryl-7-methoxycoumarin as substrate after 10 mins by fluorescence assay. The series is classed as ADME. Put shortly: as §1
A short description of series [3]: Passive permeability from apical to basolateral side in MDCK2-MDR1 cells after 90 mins by LC-MS/MS analysis. The series is classed as ADME, cell-based, Canis lupus familiaris, MDCK-II. Conditions: dog, MDCK-MDR1; read-out: permeability. Put shortly:
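MDCKII-MDR1 monolayers used 3-4 days after seeding on inserts. Apical FaSSIF at pH 5.5 or 7.4; basolateral DMEM pH 7.4 with 1% HSA. Both sides contained 2 µM GF120918 and were preincubated 30 min. A→B transport measured in triplicate after 90 min at 37°C with shaking.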

A short description of series [4]: Lipophilicity, log D of the compound at pH 2 by chromatography. Particulars: buffer. The series is classed as physicochemical.
Another series deals with Cytochrome P450 2C9 (Homo sapiens, UniProt P11712). As to the kind of experiment: Inhibition of CYP2C9 (unknown origin) coexpressed in Escherichia coli with human NADPH reductase using 7-methoxy-4-trifluoromethylcoumarin-3-acetic acid as substrate after 10 mins by fluorescence assay. Type of series: ADME. In a few lines: as §1
Series [5] has as its target Sphingosine 1-phosphate receptor 2 (Homo sapiens, UniProt O95136). As to the kind of experiment: Agonist activity at human S1P2 receptor expressed in Saccharomyces cerevisiae after 24 hrs by reporter gene assay. In a few lines:
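S. cerevisiae with integrated S1P2 under the GPD promoter, seeded at 0.02 OD600 in histidine-free minimal medium with 5 mM 3-aminotriazole and 100 µM fluorescein-di-(β-D-glucopyranoside). Agonist-driven growth was read as fluorescein fluorescence (ex 485/em 535 nm) after 24 h at 30°C.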
For orientation: A reporter such as luciferase makes a cellular process visible.

A short description of series [6]: Lipophilicity, log D of the compound at pH 7.4 by chromatography. The series is classed as physicochemical. Particulars: buffer.
Series [7] concerns the target Sphingosine 1-phosphate receptor 1 (Homo sapiens, UniProt P21453). As to the kind of experiment: Agonist activity at human S1P1 receptor expressed in CHO-K1 EDG1 cells by beta-arrestin recruitment assay. Type of series: cell-based. Put shortly: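 CHO-K1 cells stably expressing beta-arrestin 2 and S1P1 fused to complementing beta-galactosidase fragments; grown to 80% confluency, harvested enzyme-free, resuspended in HEPES/BSA assay buffer pH 7.4. Cells at 1x10^4/well added to compound in DMSO, 90 min at 37°C/5% CO2, then 15 min at room temperature; chemiluminescent detection mix 60 min at room temperature, luminescence read.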
Background: Recruitment of arrestin is a read-out of receptor activation apart from second messengers.

Sequence of Cytochrome P450 2C19 (P33261 whole entry): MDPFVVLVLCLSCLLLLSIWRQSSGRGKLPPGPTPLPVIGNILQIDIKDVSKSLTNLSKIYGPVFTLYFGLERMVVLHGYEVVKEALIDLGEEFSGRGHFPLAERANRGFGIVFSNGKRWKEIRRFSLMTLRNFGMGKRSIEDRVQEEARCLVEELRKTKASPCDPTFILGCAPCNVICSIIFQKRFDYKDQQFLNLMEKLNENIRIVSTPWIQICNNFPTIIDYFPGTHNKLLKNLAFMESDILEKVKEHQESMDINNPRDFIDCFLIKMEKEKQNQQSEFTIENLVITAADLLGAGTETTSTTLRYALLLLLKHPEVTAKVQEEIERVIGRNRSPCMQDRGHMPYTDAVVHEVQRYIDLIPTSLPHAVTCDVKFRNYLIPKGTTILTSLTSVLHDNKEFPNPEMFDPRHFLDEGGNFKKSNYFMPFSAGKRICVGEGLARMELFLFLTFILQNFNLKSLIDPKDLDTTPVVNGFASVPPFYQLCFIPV
Sequence of Cytochrome P450 2D6 (P10635 whole entry, canonical isoform): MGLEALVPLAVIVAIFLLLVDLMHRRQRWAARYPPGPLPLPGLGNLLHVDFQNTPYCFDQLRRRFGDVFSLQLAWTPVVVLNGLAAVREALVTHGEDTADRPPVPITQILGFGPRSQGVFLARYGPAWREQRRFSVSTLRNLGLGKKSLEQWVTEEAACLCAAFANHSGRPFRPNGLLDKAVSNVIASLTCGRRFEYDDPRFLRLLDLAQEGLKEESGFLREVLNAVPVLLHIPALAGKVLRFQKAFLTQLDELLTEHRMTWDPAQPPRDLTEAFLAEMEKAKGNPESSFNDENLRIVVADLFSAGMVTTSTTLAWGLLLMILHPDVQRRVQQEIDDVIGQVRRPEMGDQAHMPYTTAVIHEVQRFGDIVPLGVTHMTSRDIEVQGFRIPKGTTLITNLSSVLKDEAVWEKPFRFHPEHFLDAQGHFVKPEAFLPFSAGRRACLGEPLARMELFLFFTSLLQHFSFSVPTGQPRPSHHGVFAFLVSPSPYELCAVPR
Sequence of Sphingosine 1-phosphate receptor 2 (O95136 whole entry): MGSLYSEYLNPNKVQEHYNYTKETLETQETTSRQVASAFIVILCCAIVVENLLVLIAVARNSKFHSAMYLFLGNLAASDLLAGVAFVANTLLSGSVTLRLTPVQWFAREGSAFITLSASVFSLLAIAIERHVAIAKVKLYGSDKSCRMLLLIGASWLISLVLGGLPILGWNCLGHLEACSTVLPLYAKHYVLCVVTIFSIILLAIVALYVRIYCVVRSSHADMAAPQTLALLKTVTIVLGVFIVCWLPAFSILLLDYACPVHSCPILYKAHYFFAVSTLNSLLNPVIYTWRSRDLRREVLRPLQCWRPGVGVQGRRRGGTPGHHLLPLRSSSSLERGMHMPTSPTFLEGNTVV
Sequence of Sphingosine 1-phosphate receptor 1 (P21453 whole entry, the tested form may be a part): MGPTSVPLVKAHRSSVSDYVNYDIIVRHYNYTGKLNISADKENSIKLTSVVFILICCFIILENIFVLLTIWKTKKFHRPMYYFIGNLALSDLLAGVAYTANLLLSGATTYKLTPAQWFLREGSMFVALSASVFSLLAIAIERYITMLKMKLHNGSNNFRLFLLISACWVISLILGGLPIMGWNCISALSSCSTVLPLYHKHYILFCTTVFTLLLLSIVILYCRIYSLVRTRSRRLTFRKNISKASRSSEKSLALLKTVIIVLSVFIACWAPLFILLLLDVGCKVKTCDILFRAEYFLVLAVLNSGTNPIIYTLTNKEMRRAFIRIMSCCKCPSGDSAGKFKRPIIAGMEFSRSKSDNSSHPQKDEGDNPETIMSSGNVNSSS
Sequence of Cytochrome P450 2C9 (P11712 whole entry): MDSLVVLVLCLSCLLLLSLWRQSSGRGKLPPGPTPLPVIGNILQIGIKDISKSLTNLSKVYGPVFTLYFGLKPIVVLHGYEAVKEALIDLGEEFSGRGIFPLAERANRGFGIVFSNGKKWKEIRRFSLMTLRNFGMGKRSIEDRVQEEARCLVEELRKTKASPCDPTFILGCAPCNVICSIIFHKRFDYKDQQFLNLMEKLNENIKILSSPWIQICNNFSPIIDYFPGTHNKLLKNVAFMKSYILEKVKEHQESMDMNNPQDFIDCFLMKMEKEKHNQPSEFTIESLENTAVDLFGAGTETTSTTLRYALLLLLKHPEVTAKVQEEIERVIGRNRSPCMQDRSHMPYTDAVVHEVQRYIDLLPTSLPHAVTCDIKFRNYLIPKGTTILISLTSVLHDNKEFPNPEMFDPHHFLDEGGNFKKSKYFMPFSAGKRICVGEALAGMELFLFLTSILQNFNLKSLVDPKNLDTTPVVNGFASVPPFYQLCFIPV

Regarding `Cc1c2c(nn1-c1nnc(-c3ccc(OC(C)C)c(Cl)c3)s1)CCN(CCC(=O)O)C2`, the IC50 on Cytochrome P450 2D6, on Cytochrome P450 2C19 and against Cytochrome P450 2C9 was above 50 µM each time. Also, the fraction unbound at 4 h in series [1] came to 0.014. In series [2], this compound showed a CLH of 4.2 mL/min/g. Moreover, the Papp A→B at 1.5 h in series [3] came to 14.7 ×10⁻⁶ cm/s. In addition, the results for the chromatographic logD in series [4] and in series [6] were 1.03 and 3.73, respectively. Further, the EC50 was above 31.6 µM in series [5] and 0.00158 µM in series [7].
